Calls of active or inactive are those of the source.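 Rule for the calls, unless noted: active = viability at or under a set limit in both replicates, limit being median viability minus 3 SD (cut at about 48% in these data, passing the limit was not always enough); inconclusive = at or under the limit in just one replicate; inactive = at or above the limit in both replicates.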
Assays:
[1] = Her2 expression decrease, cell viability multiplex – SKBR3 breast tumor cells, AlphaScreen, ATP viability, primary screen (AID 461;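 active = Her2 level under about 52% in both replicate screens, with viability over 70% of control, limit read from the data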;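 for Her2 level: lower value means less Her2 protein in the cells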;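 for viability: percent of carrier control wells set as 100% viability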); conditions: SKBR3 Her2 protein level, 18-24 h, measured here: SKBR3 viability, ATP luminescence, at 10 µM
[2] = biological target: Receptor tyrosine-protein kinase erbB-2 (Homo sapiens) (UniProt P04626); test: as above; conditions: 18-24 h, at 10 µM, stronger effect = lower value
Chain of Receptor tyrosine-protein kinase erbB-2 (Homo sapiens) (P04626 whole entry, looked up): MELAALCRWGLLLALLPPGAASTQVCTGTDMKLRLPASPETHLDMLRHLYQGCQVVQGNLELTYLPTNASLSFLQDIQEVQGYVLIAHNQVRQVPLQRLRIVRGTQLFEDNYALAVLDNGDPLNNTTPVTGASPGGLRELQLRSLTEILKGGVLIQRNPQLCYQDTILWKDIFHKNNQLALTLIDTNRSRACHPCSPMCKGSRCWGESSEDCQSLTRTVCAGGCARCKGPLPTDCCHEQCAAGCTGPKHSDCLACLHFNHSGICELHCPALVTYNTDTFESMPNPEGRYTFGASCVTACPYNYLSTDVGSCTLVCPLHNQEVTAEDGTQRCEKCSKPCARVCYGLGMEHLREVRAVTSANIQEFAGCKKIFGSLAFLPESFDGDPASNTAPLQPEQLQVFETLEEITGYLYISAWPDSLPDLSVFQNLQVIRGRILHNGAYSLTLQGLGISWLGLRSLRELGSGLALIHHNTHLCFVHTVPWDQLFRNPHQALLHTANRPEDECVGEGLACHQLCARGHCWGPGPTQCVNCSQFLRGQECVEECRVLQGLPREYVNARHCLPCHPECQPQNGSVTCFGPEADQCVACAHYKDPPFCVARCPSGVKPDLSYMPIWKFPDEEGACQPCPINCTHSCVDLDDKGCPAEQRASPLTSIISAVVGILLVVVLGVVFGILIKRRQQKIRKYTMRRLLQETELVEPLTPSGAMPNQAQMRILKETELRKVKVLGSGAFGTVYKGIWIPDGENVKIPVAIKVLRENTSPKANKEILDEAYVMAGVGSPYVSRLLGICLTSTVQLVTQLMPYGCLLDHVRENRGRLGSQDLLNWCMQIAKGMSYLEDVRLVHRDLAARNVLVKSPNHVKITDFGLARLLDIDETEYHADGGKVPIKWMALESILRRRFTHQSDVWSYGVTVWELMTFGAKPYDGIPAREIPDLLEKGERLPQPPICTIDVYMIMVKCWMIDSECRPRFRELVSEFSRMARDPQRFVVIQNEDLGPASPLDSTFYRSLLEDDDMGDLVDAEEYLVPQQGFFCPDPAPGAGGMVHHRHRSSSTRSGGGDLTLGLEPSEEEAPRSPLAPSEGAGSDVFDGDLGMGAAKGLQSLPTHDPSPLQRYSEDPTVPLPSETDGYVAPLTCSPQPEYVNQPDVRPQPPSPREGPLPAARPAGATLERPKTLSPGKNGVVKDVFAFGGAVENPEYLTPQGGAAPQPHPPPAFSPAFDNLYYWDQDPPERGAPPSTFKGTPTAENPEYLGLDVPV

[3] = reduced viability of SK-BR-3 breast cancer cells – cell-based, 24 h, human, pilot screen (AID 572;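 active = viability at or below 10% of carrier control in both of two separate runs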;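 note: compound exposure lasted between 18 and 24 h rather than exactly 24 h; 100% = carrier-treated control wells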); conditions: SK-BR-3 viability, CellTiter-Glo luminescence, at 10 µM, stronger effect = lower value
[4] = HUVEC growth inhibition – cell-based, human, primary screen (AID 575;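 active = viability at or below 30% in both replicate assays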;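 note: 100% = median of untreated cell wells with 0.1% DMSO on each plate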); conditions: HUVEC proliferation, CellTiter-Glo luminescence, 72 h; at 10 µM; stronger effect = lower value
Summary of the method: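 Timing: 72 h treatment at 37 °C; material: HUVEC primary cells; technique: CellTiter-Glo luminescence measuring cellular ATP; controls: vehicle and MePR control wells; measure: percent of median DMSO-control luminescence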

[5] = H69AR cell proliferation blockers – human, duplicate replicates, primary screen (AID 580); conditions: H69AR lung tumor cells viability, ATP luminescence, 72 h; at 10 µM; stronger effect = lower value;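 note: 100% = mean luminescence of untreated wells and 0% = no signal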
[6] = MRP1 drug-resistance reversers in H69AR cells – cell-based, doxorubicin co-treatment, pilot screen (AID 601;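 active = viability loss from added drug above about 55%, and viability with drug at most 40%, in both replicates, limit read from the data, passing the limit was not always enough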); conditions: CellTiter-Glo, 72 h, at 10 µM; for differential viability (reversal): stronger effect = higher value
[7] = yeast transport mutant growth inhibition pilot in 384-well plates, post-Golgi transport modulator project (AID 636; in the data active = inhibition above about 31%); conditions: absorbance 615 nm, about 18 h, stronger effect = higher value
[8] = growth suppression of yeast trafficking mutant, preliminary HTS, modulators of trafficking downstream of Golgi apparatus project, 1536-format plate, OD 615 nm (AID 637; in the data active = inhibition above about 30%); conditions: yeast transport mutant growth, absorbance 615 nm, 18 h; stronger effect = higher value
[9] = H69AR cells + 2 uM doxorubicin, measured here: viability with 2 uM doxorubicin, stronger effect = lower value
[10] = H69AR cells, compound alone cytotoxicity

## CCOC(=O)C1CCCN(c2cc(=O)n(Cc3ccc(F)cc3)c(=O)[nH]2)C1 (stereo not given)
[1]
  viability: 92%
[2]
  Her2 level: 87% (inactive)
[3]
  viability: 92% (inactive)
[4]
  viability: 92.6% (inactive)
[5]
  viability: 97.2% (inactive)
[6]; H69AR cells + 2 uM doxorubicin
  differential viability (reversal): 3.08% (inactive)
[6]; [9]
  viability: 94.1%
[6]; [10]
  viability: 97.2%
[7]
  inhibition: -4.67% (inactive)
[8]
  inhibition: 0.33% (inactive)

## CCN(CC)C(=O)CN(c1cc(Cl)ccc1OC)S(C)(=O)=O
[1]
  viability: 95.5%
[2]
  Her2 level: 89.5% (inactive)
[3]
  viability: 95.5% (inactive)
[4]
  viability: 95.2% (inactive)
[5]
  viability: 102% (inactive)
[6]; H69AR cells + 2 uM doxorubicin
  differential viability (reversal): 9.04% (inactive)
[6]; [9]
  viability: 93.3%
[6]; [10]
  viability: 102%
[7]
  inhibition: -1.18% (inactive)
[8]
  inhibition: -3.71% (inactive)

## CCOC(=O)CSc1nc2c(c(-c3ccc(C)o3)c1C#N)CCCC2
[1]
  viability: 89.5%
[2]
  Her2 level: 88.5% (inactive)
[3]
  viability: 89.5% (inactive)
[4]
  viability: 65.8% (inactive)
[5]
  viability: 73.8% (inactive)
[6]; H69AR cells + 2 uM doxorubicin
  differential viability (reversal): 6.76% (inactive)
[6]; [9]
  viability: 67%
[6]; [10]
  viability: 73.8%
[7]
  inhibition: 0.26% (inactive)
[8]
  inhibition: -2.46% (inactive)

## CCCCCn1c(N2CCN(Cc3ccccc3)CC2)nc2c1c(=O)[nH]c(=O)n2C
[1]
  viability: 110%
[2]
  Her2 level: 78% (inactive)
[3]
  viability: 110% (inactive)
[4]
  viability: 93.3% (inactive)
[5]
  viability: 76.9% (inactive)
[6]; H69AR cells + 2 uM doxorubicin
  differential viability (reversal): 23.7% (inactive)
[6]; [9]
  viability: 53.2%
[6]; [10]
  viability: 76.9%
[7]
  inhibition: -6.67% (inactive)
[8]
  inhibition: -2.46% (inactive)

## Cc1cccc(N2CCN(C(=O)CCn3c(=S)[nH]c4cc5c(cc4c3=O)OCO5)CC2C)c1 (stereo not given)
[1]
  viability: 86%
[2]
  Her2 level: 85.5% (inactive)
[3]
  viability: 86% (inactive)
[4]
  viability: 38.2% (inactive)
[5]
  viability: 50.8% (inactive)
[6]; H69AR cells + 2 uM doxorubicin
  differential viability (reversal): -5.97% (inactive)
[6]; [9]
  viability: 56.8%
[6]; [10]
  viability: 50.8%
[7]
  inhibition: -1.3% (inactive)
[8]
  inhibition: 1.27% (inactive)

## CCOC(=O)C(C)On1c(SC(C)C(=O)OCC)nc2ccccc2c1=O (stereo not given)
[1]
  viability: 131%
[2]
  Her2 level: 102% (inactive)
[3]
  viability: 131% (inactive)
[4]
  viability: 93.4% (inactive)
[5]
  viability: 82.1% (inactive)
[6]; H69AR cells + 2 uM doxorubicin
  differential viability (reversal): -19.7% (inactive)
[6]; [9]
  viability: 102%
[6]; [10]
  viability: 82.1%
[7]
  inhibition: -3.68% (inactive)
[8]
  inhibition: -6.61% (inactive)

## COc1ccc2c(c1)CCc1c(C(=O)NCc3cccnc3)noc1-2
[1]
  viability: 97.5%
[2]
  Her2 level: 95.5% (inactive)
[3]
  viability: 97.5% (inactive)
[4]
  viability: 102% (inactive)
[5]
  viability: 103% (inactive)
[6]; H69AR cells + 2 uM doxorubicin
  differential viability (reversal): 17.7% (inactive)
[6]; [9]
  viability: 85.3%
[6]; [10]
  viability: 103%
[7]
  inhibition: -1.71% (inactive)
[8]
  inhibition: 0.55% (inactive)

## O=S1(=O)CC(N2CCCCC2)C(N2CCCCC2)C1 (stereo not given)
[1]
  viability: 104%
[2]
  Her2 level: 91.5% (inactive)
[3]
  viability: 104% (inactive)
[4]
  viability: 108% (inactive)
[5]
  viability: 95.3% (inactive)
[6]; H69AR cells + 2 uM doxorubicin
  differential viability (reversal): 16.9% (inactive)
[6]; [9]
  viability: 78.3%
[6]; [10]
  viability: 95.3%
[7]
  inhibition: -2.99% (inactive)
[8]
  inhibition: 1.27% (inactive)

## COc1ccc(C)cc1NC(=O)CN(Cc1nnc(-c2ccc(Cl)cc2)o1)C1CCCC1
[1]
  viability: 89%
[2]
  Her2 level: 89.5% (inactive)
[3]
  viability: 89% (inactive)
[4]
  viability: 84.5% (inactive)
[5]
  viability: 4.7% (active)
[6]; H69AR cells + 2 uM doxorubicin
  differential viability (reversal): -33.9% (inactive)
[6]; [9]
  viability: 38.6%
[6]; [10]
  viability: 4.7%
[7]
  inhibition: -4.73% (inactive)
[8]
  inhibition: -2.95% (inactive)

## Cn1c(=O)oc2cc(S(=O)(=O)N3CCC(C(=O)Nc4ccc(OC(F)(F)F)cc4)CC3)ccc21
[1]
  viability: 137%
[2]
  Her2 level: 98.5% (inactive)
[3]
  viability: 137% (inactive)
[4]
  viability: 91.4% (inactive)
[5]
  viability: 33% (active)
[6]; H69AR cells + 2 uM doxorubicin
  differential viability (reversal): -4.57% (inactive)
[6]; [9]
  viability: 37.5%
[6]; [10]
  viability: 33%
[7]
  inhibition: -5.92% (inactive)
[8]
  inhibition: 0.18% (inactive)

## Cc1c(C(=O)Nc2cnccn2)oc2ccccc12
[1]
  viability: 110%
[2]
  Her2 level: 72% (inactive)
[3]
  viability: 110% (inactive)
[4]
  viability: 58.6% (inactive)
[5]
  viability: 37.4% (active)
[6]; H69AR cells + 2 uM doxorubicin
  differential viability (reversal): -35.3% (inactive)
[6]; [9]
  viability: 72.7%
[6]; [10]
  viability: 37.4%
[7]
  inhibition: -5.6% (inactive)
[8]
  inhibition: 3.49% (inactive)

## Cc1cc(C)n(C2=NS(=O)(=O)c3ccccc32)n1
[1]
  viability: 86.5%
[2]
  Her2 level: 115% (inactive)
[3]
  viability: 86.5% (inactive)
[4]
  viability: 108% (inactive)
[5]
  viability: 101% (inactive)
[6]; H69AR cells + 2 uM doxorubicin
  differential viability (reversal): 6.08% (inactive)
[6]; [9]
  viability: 95.2%
[6]; [10]
  viability: 101%
[7]
  inhibition: 3.07% (inactive)
[8]
  inhibition: 5.08% (inactive)

## CCOc1ccc2nc(SCC(=O)N3CCCCCC3)c(C#N)cc2c1
[1]
  viability: 95%
[2]
  Her2 level: 82.5% (inactive)
[3]
  viability: 95% (inactive)
[4]
  viability: 87.5% (inactive)
[5]
  viability: 86.2% (inactive)
[6]; H69AR cells + 2 uM doxorubicin
  differential viability (reversal): -3.21% (inactive)
[6]; [9]
  viability: 89.4%
[6]; [10]
  viability: 86.2%
[7]
  inhibition: -5.87% (inactive)
[8]
  inhibition: 3.28% (inactive)

## Cn1c(=O)c2c3c(sc2n2c(SCc4ccccc4)nnc12)CCCC3
[1]
  viability: 77%
[2]
  Her2 level: 91.5% (inactive)
[3]
  viability: 77% (inactive)
[4]
  viability: 88.8% (inactive)
[5]
  viability: 87.5% (inactive)
[6]; H69AR cells + 2 uM doxorubicin
  differential viability (reversal): 9.04% (inactive)
[6]; [9]
  viability: 78.4%
[6]; [10]
  viability: 87.5%
[7]
  inhibition: -2.93% (inactive)
[8]
  inhibition: -1.75% (inactive)
